According to ChEMBL document CHEMBL4350958, “Rational Design of Short Peptide Variants by Using Kunitzin-RE, an Amphibian-Derived Bioactivity Peptide, for Acquired Potent Broad-Spectrum Antimicrobial and Improved Therapeutic Potential of Commensalism Coinfection of Pathogens” (J Med Chem, 2019):

What was measured:
Candida albicans [1] = experiment: Antifungal activity against Candida albicans cgmcc2.2086 measured after 48 hrs in presence of KCl by broth microdilution method; type: functional
[2] = Therapeutic index, ratio of MHC10 for hemolytic activity in human RBC to MIC95 against Staphylococcus aureus ATCC 25923; type: toxicity; conditions: human red blood cells (erythrocytes), read-out: TI
Method in brief: (§1)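 Therapeutic index = MHC divided by MIC. MHC is the lowest concentration giving >10% lysis of human RBC (1 h, 37 °C, 1-128 µM, A576). MIC is 95% growth inhibition by broth microdilution: bacteria in MHB 24 h at 37 °C; Candida in MOPS-buffered RPMI 1640 at (0.5–1) × 10^3 CFU mL−1, 48 h at 28 °C.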

Staphylococcus aureus [3] = experiment: Antibacterial activity against Staphylococcus aureus ATCC 29213 measured after 18 to 24 hrs in presence of NaCl; type: functional
Escherichia coli [4] = experiment: Antibacterial activity against Escherichia coli UB1005 measured after 24 hrs; type: functional
Method in brief: (§2)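 Broth microdilution adapted from NCCLS. Mid-log bacteria were diluted in MHB to a final (0.5–1) × 10^5 CFU mL−1. Peptides were serially diluted in 0.2% BSA and mixed with an equal volume of cells. After 24 h at 37 °C, MIC was read at A492 as the lowest concentration inhibiting 95% of growth. At least three independent experiments, each with three technical replicates.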

Escherichia coli [5] = experiment: Antibacterial activity against Escherichia coli ATCC 25922 measured after 18 to 24 hrs in presence of CaCl2; type: functional
[6] = test system: Staphylococcus epidermidis; experiment: Antibacterial activity against Staphylococcus epidermidis ATCC 12228 measured after 24 hrs; type: functional; method in brief: as §2
Staphylococcus aureus [7] = experiment: Antibacterial activity against Staphylococcus aureus ATCC 29213 measured after 18 to 24 hrs in presence of CaCl2; type: functional
Staphylococcus aureus [8] = experiment: Bactericidal activity against methicillin-resistant Staphylococcus aureus ATCC 43300 incubated for 24 hrs followed by replating on agar plate and measured after overnight incubation; type: functional; conditions: for MBC: ATCC 43300, 24 h, read-out: MBC>99.9
Method in brief: (§3)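 After the 24 h, 37 °C MHB microdilution MIC assay, 50 μL from each well was plated on agar and incubated overnight. MBC taken as lowest peptide concentration killing >99.9% of cells. At least three independent experiments, each with three technical replicates.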

Candida albicans [9] = experiment: Antifungal activity against Candida albicans cgmcc2.2086 measured after 48 hrs in presence of FeCl by broth microdilution method; type: functional
Staphylococcus aureus [10] = experiment: Antibacterial activity against Staphylococcus aureus ATCC 29213 measured after 24 hrs; type: functional
Method in brief: (§4)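 Broth microdilution modified from NCCLS. Mid-log bacteria at (0.5–1) × 10^5 CFU mL−1 in MHB, mixed with peptides serially diluted in 0.2% BSA. Incubated 24 h at 37 °C, read at A492. MIC taken as lowest concentration giving 95% growth inhibition. At least three independent experiments, each with three technical replicates.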

Candida albicans [11] = experiment: Antifungal activity against Candida albicans cgmcc2.2086 measured after 48 hrs in presence of MgCl by broth microdilution method; type: functional
[12] = test system: Staphylococcus epidermidis; experiment: Bactericidal activity against Staphylococcus epidermidis ATCC 12228 incubated for 24 hrs followed by replating on agar plate and measured after overnight incubation; type: functional; conditions: for MBC: ATCC 12228, 24 h, read-out: MBC>99.9
Method in brief: (§5)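 Mid-log bacteria diluted in MHB to (0.5–1) × 10^5 CFU/mL and mixed 1:1 with peptide serially diluted in 0.2% BSA. After 24 h at 37 °C, 50 μL of each mixture was plated on agar and incubated overnight. MBC taken as the lowest concentration killing >99.9% of cells. At least three independent experiments, each with three technical replicates.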

[13] = Bactericidal activity against Salmonella pullorum ATCC 7913 incubated for 24 hrs followed by replating on agar plate and measured after overnight incubation; type: functional, Salmonella enterica subsp. enterica serovar Pullorum; conditions: Salmonella enterica, ATCC 7913, 24 h; read-out: MBC>99.9; method in brief: as §5
[14] = Therapeutic index, ratio of MHC10 for hemolytic activity in human RBC to MIC95 against Candida tropicalis cgmcc2.1975; type: toxicity; conditions: human red blood cells (erythrocytes), read-out: TI; method in brief: as §1
Staphylococcus aureus [15] = experiment: Antibacterial activity against Staphylococcus aureus ATCC 25923 measured after 24 hrs; type: functional; method in brief: as §4
Candida albicans [16] = experiment: Antifungal activity against Candida albicans cgmcc2.2086 measured after 48 hrs in presence of NH4Cl by broth microdilution method; type: functional
[17] = Therapeutic index, ratio of MHC10 for hemolytic activity in human RBC to MIC95 against Staphylococcus aureus ATCC 29213; type: toxicity; conditions: human red blood cells (erythrocytes), read-out: TI; method in brief: as §1
Escherichia coli [18] = experiment: Antibacterial activity against Escherichia coli ATCC 25922 measured after 18 to 24 hrs in presence of NaCl; type: functional
Escherichia coli [19] = experiment: Antibacterial activity against Escherichia coli 078 measured after 24 hrs; type: functional; method in brief: as §2
Salmonella typhimurium = experiment: Antibacterial activity against Salmonella typhimurium ATCC 14028 measured after 24 hrs; type: functional, Salmonella enterica subsp. enterica serovar Typhimurium; method in brief: as §2
Escherichia coli [20] = experiment: Antibacterial activity against Escherichia coli K99 measured after 24 hrs; type: functional; method in brief: as §2
Pseudomonas aeruginosa [21] = experiment: Bactericidal activity against Pseudomonas aeruginosa ATCC 27853 incubated for 24 hrs followed by replating on agar plate and measured after overnight incubation; type: functional; conditions: for MBC: ATCC 27853, 24 h, read-out: MBC>99.9; method in brief: as §5
Staphylococcus aureus [22] = experiment: Bactericidal activity against Staphylococcus aureus ATCC 25923 incubated for 24 hrs followed by replating on agar plate and measured after overnight incubation; type: functional; conditions: for MBC: ATCC 25923, 24 h, read-out: MBC>99.9; method in brief: as §3
[23] = Therapeutic index, ratio of MHC10 for hemolytic activity in human RBC to MIC95 against methicillin-resistant Staphylococcus aureus ATCC 43300; type: toxicity; conditions: human red blood cells (erythrocytes), read-out: TI; method in brief: as §1
[24] = Therapeutic index, ratio of MHC10 for hemolytic activity in human RBC to MIC95 against Candida parapsilosis cgmcc2.3989; type: toxicity; conditions: human red blood cells (erythrocytes), read-out: TI; method in brief: as §1
Escherichia coli [25] = experiment: Antibacterial activity against Escherichia coli ATCC 25922 measured after 18 to 24 hrs in presence of MgCl2; type: functional
Candida albicans [26] = experiment: Antifungal activity against Candida albicans cgmcc2.2086 measured after 48 hrs by broth microdilution method; type: functional
Method in brief: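 Modified CLSI M27-A2 microdilution. Yeast colonies were diluted in MOPS-buffered RPMI 1640 to a final (0.5–1) × 10^3 CFU mL−1 and mixed with an equal volume of peptide serially diluted in 0.2% BSA. After 48 h at 28 °C, MIC was read at A492 as the lowest concentration inhibiting 95% of growth. At least three independent experiments, each with three technical replicates.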

Escherichia coli [27] = experiment: Antibacterial activity against Escherichia coli ATCC 25922 measured after 24 hrs; type: functional; method in brief: as §2
Staphylococcus aureus [28] = experiment: Antibacterial activity against Staphylococcus aureus ATCC 29213 measured after 18 to 24 hrs in presence of FeCl3; type: functional
Pseudomonas aeruginosa [29] = experiment: Antibacterial activity against Pseudomonas aeruginosa ATCC 27853 measured after 24 hrs; type: functional; method in brief: as §2
Escherichia coli [30] = experiment: Antibacterial activity against Escherichia coli ATCC 25922 measured after 18 to 24 hrs in presence of FeCl3; type: functional
[31] = Salmonella enterica, ATCC 14028, 24 h

## H-AARIILRWFRR-NH2
Candida albicans [1]; cgmcc2.2086, 48 h
  MIC95: 8 µM
[2]
  selectivity ratio: 53.8
Staphylococcus aureus [3]
  MIC95: 32 µM
Escherichia coli [4]; UB1005, 24 h
  MIC95: 2 µM
Escherichia coli [5]
  MIC95: 4 µM
[6]; ATCC 12228, 24 h
  MIC95: 2 µM
Staphylococcus aureus [7]
  MIC95: 8 µM
Staphylococcus aureus [8]
  MBC: 8 µM
Candida albicans [9]; cgmcc2.2086, 48 h
  MIC95: 8 µM
Staphylococcus aureus [10]; ATCC 29213, 24 h
  MIC95: 4 µM
Candida albicans [11]; cgmcc2.2086, 48 h
  MIC95: 16 µM
[12]
  MBC: 4 µM
[13]
  MBC: 8 µM
[14]
  selectivity ratio: 50.8
Staphylococcus aureus [15]; ATCC 25923, 24 h
  MIC95: 8 µM
Candida albicans [16]; cgmcc2.2086, 48 h
  MIC95: 8 µM
[17]
  selectivity ratio: 53.8
Escherichia coli [18]
  MIC95: 8 µM
Escherichia coli [19]; Escherichia coli, 078, 24 h
  MIC95: 2 µM
Salmonella typhimurium; [31]
  MIC95: 4 µM
Escherichia coli [20]; K99, 24 h
  MIC95: 2 µM
Pseudomonas aeruginosa [21]
  MBC: 16 µM
Staphylococcus aureus [22]
  MBC: 8 µM
[23]
  selectivity ratio: 53.8
[24]
  selectivity ratio: 50.8
Escherichia coli [25]
  MIC95: 2 µM
Candida albicans [26]; cgmcc2.2086, 48 h
  MIC95: 8 µM
Escherichia coli [27]; ATCC 25922, 24 h
  MIC95: 2 µM
Staphylococcus aureus [28]
  MIC95: 4 µM
Pseudomonas aeruginosa [29]; ATCC 27853, 24 h
  MIC95: 8 µM
Escherichia coli [30]
  MIC95: 2 µM

## POLYMYXIN B
Candida albicans [1]
  MIC95: 32 µM
Staphylococcus aureus [3]
  MIC95: 64 µM
Escherichia coli [4]
  MIC95: 1 µM
Escherichia coli [5]
  MIC95: 16 µM
[6]
  MIC95: 32 µM
Staphylococcus aureus [7]
  MIC95: 64 µM
Staphylococcus aureus [8]
  MBC>99.9: 128 µM
Candida albicans [9]
  MIC95: 32 µM
Staphylococcus aureus [10]
  MIC95: 32 µM
Candida albicans [11]
  MIC95: 32 µM
[12]
  MBC>99.9: 64 µM
Staphylococcus aureus [15]
  MIC95: 64 µM
Candida albicans [16]
  MIC95: 32 µM
Escherichia coli [18]
  MIC95: 4 µM
Escherichia coli [19]
  MIC95: 1 µM
Salmonella typhimurium; Salmonella enterica subsp. enterica serovar Typhimurium
  MIC95: 2 µM
Escherichia coli [20]
  MIC95: 1 µM
Pseudomonas aeruginosa [21]
  MBC>99.9: 4 µM
Staphylococcus aureus [22]
  MBC>99.9: > 128 µM
Escherichia coli [25]
  MIC95: 1 µM
Candida albicans [26]
  MIC95: 32 µM
Escherichia coli [27]
  MIC95: 2 µM
Staphylococcus aureus [28]
  MIC95: 32 µM
Pseudomonas aeruginosa [29]
  MIC95: 2 µM
Escherichia coli [30]
  MIC95: 2 µM

## H-AARIILRWRFR-NH2
Candida albicans [1]; cgmcc2.2086, 48 h
  MIC95: 8 µM
[2]
  selectivity ratio: 215
Staphylococcus aureus [3]
  MIC95: 4 µM
Escherichia coli [4]; UB1005, 24 h
  MIC95: 4 µM
Escherichia coli [5]
  MIC95: 4 µM
[6]; ATCC 12228, 24 h
  MIC95: 1 µM
Staphylococcus aureus [7]
  MIC95: 2 µM
Staphylococcus aureus [8]
  MBC: 1 µM
Candida albicans [9]; cgmcc2.2086, 48 h
  MIC95: 8 µM
Staphylococcus aureus [10]; ATCC 29213, 24 h
  MIC95: 1 µM
Candida albicans [11]; cgmcc2.2086, 48 h
  MIC95: 16 µM
[12]
  MBC: 4 µM
[13]
  MBC: 4 µM
[14]
  selectivity ratio: 50.8
Staphylococcus aureus [15]; ATCC 25923, 24 h
  MIC95: 2 µM
Candida albicans [16]; cgmcc2.2086, 48 h
  MIC95: 8 µM
[17]
  selectivity ratio: 215
Escherichia coli [18]
  MIC95: 8 µM
Escherichia coli [19]; Escherichia coli, 078, 24 h
  MIC95: 2 µM
Salmonella typhimurium; [31]
  MIC95: 2 µM
Escherichia coli [20]; K99, 24 h
  MIC95: 2 µM
Pseudomonas aeruginosa [21]
  MBC: 4 µM
Staphylococcus aureus [22]
  MBC: 4 µM
[23]
  selectivity ratio: 215
[24]
  selectivity ratio: 50.8
Escherichia coli [25]
  MIC95: 4 µM
Candida albicans [26]; cgmcc2.2086, 48 h
  MIC95: 8 µM
Escherichia coli [27]; ATCC 25922, 24 h
  MIC95: 4 µM
Staphylococcus aureus [28]
  MIC95: 1 µM
Pseudomonas aeruginosa [29]; ATCC 27853, 24 h
  MIC95: 4 µM
Escherichia coli [30]
  MIC95: 4 µM
